Reference: ChEMBL document CHEMBL4130607, “Sodium-Periodate-Mediated Harringtonine Derivatives and Their Antiproliferative Activity against HL-60 Acute Leukemia Cells” (J Nat Prod, 2018)

Tests used:
[1] = system: HL-60; experiment: Antiproliferative activity against human HL60 cells after 62 hrs by MTS assay; format: functional, cell-based; conditions: HL-60, 62 h
Procedure, shortened: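 HL-60 cells kept in RPMI-1640 with 10% heat-inactivated FBS, penicillin/streptomycin, 37 °C, 5% CO2. Seeded at 2.0 × 10^4 cells/mL with increasing compound concentrations for 62 h. MTS reagent added, formazan absorbance read at 492/620 nm after 2 h. IC50 from linear regression of viability against log concentration. Mean ± SD of triplicate tests.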

[2] = Drug uptake in human HL60 cells at 1 uM after 3 hrs by indirect competitive ELISA; format: ADME, cell-based; conditions: hl-60, 3 h
Procedure, shortened: (§1)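 HL-60 cells at 5.0 × 10^5 cells/mL were preincubated 1 h, then exposed to compound (final 1, 10 or 100 μM) for 3 h. Cells were washed three times in PBS and lysed in RIPA buffer on ice for 20 min. Cleared supernatant was run in icELISA: HT–HSA coated plate, competition with mAb 1D2, HRP anti-mouse IgG, ABTS, A405. Result given as ng per 5 × 10^6 cells and uptake rate %.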

[3] = Drug uptake in human HL60 cells at 10 uM after 3 hrs by indirect competitive ELISA; format: ADME, cell-based; conditions: hl-60, 3 h; procedure, shortened: as §1
[4] = Drug uptake in human HL60 cells at 100 uM after 3 hrs by indirect competitive ELISA; format: ADME, cell-based; conditions: hl-60, 3 h; procedure, shortened: as §1

| Compound | IC50 [1] | Drug uptake [2] | Drug uptake [3] | Drug uptake [4] |
| --- | --- | --- | --- | --- |
| COC1=C[C@]23CCCN2CCc2cc4c(cc2[C@@H]3[C@@H]1O)OCO4 [CEPHALOTAXINE] | 61.2 µM | – | – | – |
| COC(=O)C[C@](O)(CCC(C)(C)O)C(=O)O[C@@H]1C(OC)=C[C@]23CCCN2CCc2cc4c(cc2[C@H]13)OCO4 [HARRINGTONINE] | 0.047 µM | 3.34% | 0.61% | 0.35% |
| COC(=O)C[C@](O)(CCCC(C)(C)O)C(=O)O[C@@H]1C(OC)=C[C@]23CCCN2CCc2cc4c(cc2[C@H]13)OCO4 [OMACETAXINE MEPESUCCINATE] | 0.022 µM | – | – | – |
| COC(=O)C[C@](O)(CCC(C)(C)O)C(=O)O[C@@H]1C(OC)=C[C@]23CCCN2C(=O)c2cc4c(cc2[C@H]13)OCO4 | > 100 µM | – | – | – |

Further lines, with some results ahead:

| IC50 [1] | Compound | Drug uptake [2] | Drug uptake [3] | Drug uptake [4] |
| --- | --- | --- | --- | --- |
| > 100 µM | COC1=C[C@]23CCCN2CCc2cc4c(cc2[C@@H]3[C@@H]1OC(=O)[C@@](O)(CCC(C)(C)O)CC(=O)O)OCO4 | – | – | – |
| > 100 µM | COC1=C[C@]23CCC(=O)N2CCc2cc4c(cc2[C@@H]3[C@@H]1OC(=O)[C@@](O)(CCC(C)(C)O)CC(=O)O)OCO4 | – | – | – |
| > 100 µM | COC(=O)C[C@](O)(CCC(C)(C)O)C(=O)O[C@@H]1C(OC)=C[C@]23CCC(=O)N2CCc2cc4c(cc2[C@H]13)OCO4 | 0.09% | 0.02% | 0.02% |
| > 100 µM | COC1=C[C@]23CCCN2C(=O)c2cc4c(cc2[C@@H]3[C@@H]1OC(=O)[C@@](O)(CCC(C)(C)O)CC(=O)O)OCO4 | – | – | – |
